For series [1], the system named is Influenza A virus. Description: Antiviral activity against Influenza A virus A/PR/8/34 infected in MDCK cells assessed as reduction in viral RNA level incubated for 20 hrs by bDNA hybridization method. Type of series: functional. The conditions noted are these: A/PR/8/34, MDCK. Put shortly:
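Branched-DNA read-out of viral RNA in infected cells. EC90 is the compound concentration at which viral RNA equals 10% of that in control wells.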

In series [2] the target is Polymerase basic protein 2 (Influenza A virus (strain A/Puerto Rico/8/1934 H1N1), UniProt P03428). Description: Binding affinity to full length Influenza A virus PB2 cap-binding domain assessed as dissociation constant incubated for 60 mins by fluorescence polarization assay. Put shortly:
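Fluorescence polarization competition binding assay against the cap-binding domain of the PB2 subunit, giving Kd.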

Series [3] can be described thus: Clearance in rat at 1 mg/kg, iv. The series is classed as ADME, organism-based. The conditions noted are these: in vivo.
Series [4] can be described thus: Half-life in rat at 1 mg/kg, iv. Type of series: ADME, organism-based. The conditions noted are these: in vivo.
Series [5] is described as follows: AUC in rat at 3 mg/kg, po. Type of series: ADME, organism-based. Also on record: dose 3 mg/kg, route po. The conditions noted are these: in vivo.
The nature of series [6]: AUC in mouse at 30 mg/kg, po. The series is classed as ADME, organism-based. On the set-up: dose 30 mg/kg, route po. The conditions noted are these: in vivo.
A short description of series [7]: Cmax in mouse at 30 mg/kg, po. On the set-up: dose 30 mg/kg, route po. The conditions noted are these: in vivo. Type of series: ADME, organism-based.
The subject of series [8] is Influenza A virus. Description: Antiviral activity against oseltamivir sensitive Influenza A virus A/Georgia/17/2006 (H1N1) infected in MDCK cells incubated for 72 hrs by cell protection assay. The series is classed as functional, organism-based. Put shortly:
(§1)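 MDCK cells incubated with test compound and influenza A virus for 72 h. EC50 is the concentration giving 50% cell protection, reported as the mean of N=3. Oseltamivir resistant or sensitive status was assigned by externally validated phenotypic or genetic analysis.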

Series [9] deals with Influenza A virus. Description: Antiviral activity against oseltamivir sensitive Influenza A virus A/[…]/8/34 (H1N1) infected in MDCK cells incubated for 72 hrs by cell protection assay. Type of series: functional, organism-based. Put shortly: as §1
The subject of series [10] is Influenza A virus. Description: Antiviral activity against oseltamivir sensitive Influenza A virus A/Henan/Jinshui/147/2007 (H3N2) infected in MDCK cells incubated for 72 hrs by cell protection assay. Type of series: functional, organism-based. An outline of the steps: as §1
The test system of series [11] is Influenza A virus. Description: Antiviral activity against oseltamivir sensitive Influenza A virus A/California/07/2009 (H1N1) infected in MDCK cells incubated for 72 hrs by cell protection assay. The series is classed as functional, organism-based. An outline of the steps:
as §1

Series [12] has as its system Influenza A virus. Kind of series: Antiviral activity against oseltamivir sensitive Influenza A virus A/Vietnam/1203/2004 (H5N1) infected in MDCK cells incubated for 72 hrs by cell protection assay. Type of series: functional, organism-based.
For series [13], the system named is Influenza A virus. Kind of series: Antiviral activity against Influenza A virus A/PR/8/34 infected in BALB/C mouse model assessed as increase in survival at 10 to 60 mg/kg, po administered twice daily for 10 days from 48 hrs post-infection and measured for 21 days. The conditions noted are these: dose 10-60 mg/kg, time 21.0 day. Type of series: functional, organism-based. Put shortly:
(§2)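 Male BALB/c mice, 8 per group, inoculated intranasally with mouse-adapted A/PR/8/34 at 5e3 TCID50/mouse. Oral dosing twice daily for 10 days, starting 48 h after infection, at 10, 30 or 60 mg/kg. Survival and body weight were tracked against untreated controls.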

Series [14] in a line: Toxicity in BALB/C mouse model of influenza infected with Influenza A virus A/PR/8/34 assessed as body weight loss administered orally twice daily for 10 days from 48 hrs post-infection and measured for 21 days. The conditions noted are these: in vivo, po, 504 h, dose 10-60 mg/kg, time 21 day. An outline of the steps:
as §2

In series [15] the test system is Influenza A virus. Kind of series: Antiviral activity against Influenza A virus A/PR/8/34 infected in BALB/C mouse model assessed as increase in survival at 10 mg/kg, po administered twice daily for 10 days from 48 hrs post-infection and measured for 21 days. Type of series: functional, organism-based. The conditions noted are these: time 21.0 day. An outline of the steps: as §2

A short description of series [16]: Stability in rat S9 fraction assessed as compound remaining at 1 uM. The conditions noted are these: read-out: Stability. Type of series: ADME, subcellular.
Series [17] in a line: Stability in human S9 fraction assessed as compound remaining at 1 uM. Type of series: ADME, subcellular. The conditions noted are these: read-out: Stability.

Calls of active or inactive are those of the source. The rule behind the calls is not given here.

Chain of Polymerase basic protein 2 (P03428 whole entry, the tested form may be a part): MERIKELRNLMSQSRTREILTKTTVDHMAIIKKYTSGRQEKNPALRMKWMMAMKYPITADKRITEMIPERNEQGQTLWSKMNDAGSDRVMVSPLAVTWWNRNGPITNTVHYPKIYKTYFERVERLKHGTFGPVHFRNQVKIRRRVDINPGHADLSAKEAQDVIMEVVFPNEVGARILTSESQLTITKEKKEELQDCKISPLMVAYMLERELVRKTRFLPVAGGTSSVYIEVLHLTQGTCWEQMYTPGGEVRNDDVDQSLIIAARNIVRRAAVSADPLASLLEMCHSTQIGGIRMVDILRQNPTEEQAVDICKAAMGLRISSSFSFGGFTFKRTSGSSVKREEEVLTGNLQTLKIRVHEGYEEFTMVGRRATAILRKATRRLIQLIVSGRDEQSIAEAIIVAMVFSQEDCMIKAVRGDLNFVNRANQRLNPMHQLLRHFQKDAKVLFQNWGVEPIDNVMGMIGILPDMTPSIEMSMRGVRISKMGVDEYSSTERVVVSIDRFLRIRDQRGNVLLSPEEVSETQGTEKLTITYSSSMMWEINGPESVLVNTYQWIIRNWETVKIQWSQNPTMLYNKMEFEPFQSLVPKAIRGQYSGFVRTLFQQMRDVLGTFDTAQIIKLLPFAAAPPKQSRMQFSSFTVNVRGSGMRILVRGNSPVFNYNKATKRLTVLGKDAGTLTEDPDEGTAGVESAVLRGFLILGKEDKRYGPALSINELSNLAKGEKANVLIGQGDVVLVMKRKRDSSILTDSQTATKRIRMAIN

Turning to `CC(C)(C)[C@H](CC(=O)O)Nc1nc(-c2c[nH]c3ncc(Cl)cc23)ncc1F`, in [1], the EC90 is > 3300 nM. For the same molecule, the Kd in series [2] stood at 200 nM.
On to `CCC(C)(C)[C@@H](CC(=O)O)Nc1nc(-c2c[nH]c3ncc(F)cc23)ncc1F`, for which the EC90 in [1] was 60 nM. Moreover, in series [2], the Kd is < 3 nM.
On to `O=C(O)C[C@@H](Nc1nc(-c2c[nH]c3ncc(F)cc23)ncc1F)C1CCC1`, for which the EC90 in series [1] is 780 nM.
For the molecule `CC1([C@@H](CC(=O)O)Nc2nc(-c3c[nH]c4ncc(F)cc34)ncc2F)CC1`, in [1], the EC90 stood at 670 nM.
Take `CC(C)(C)[C@@H](CC(=O)O)Nc1nc(-c2c[nH]c3ncc(F)cc23)ncc1F`: the EC90 in series [1] worked out at 30 nM. Moreover, the Kd in series [2] is 3 nM. The clearance in series [3] came out at 8 mL/min/kg. This molecule showed a half-life in [4] of 9.9 h. Also, the results for the AUC in series [5] and in [6] were 3300 ng·h/mL and 7200 ng·h/mL, respectively. The molecule further registered a Cmax in [7] of 11800 ng/mL. Further, the EC50 came to 9 nM in [8]; 14 nM in [9]; 19 nM in series [10]; 4 nM in series [11]; 4 nM in series [12]. For the same molecule, in series [13], the outcome was Active. For the same molecule, the Activity result in series [14] is given as “Non-Toxic”.
With `CCOC(=O)C1=C[C@@H](OC(CC)CC)[C@H](NC(C)=O)[C@@H](N)C1`, in series [15], the result was inactive.
Consider `C[C@](CC(=O)O)(Nc1nc(-c2c[nH]c3ncc(F)cc23)ncc1F)C1CCC1`, for which, in [1], the EC90 was 10 nM. In addition, the Kd in [2] is < 3 nM. The molecule also displayed an AUC in series [6] of 6700 ng·h/mL. In series [7], this molecule yielded a Cmax of 7400 ng/mL. Also, the values for the remaining at 1 µM in series [16] and in series [17] were 100% and 94%, respectively. Besides, in series [13], the outcome was Active.
Turning to `CC(C)[C@@H](CC(=O)O)Nc1nc(-c2c[nH]c3ncc(F)cc23)ncc1F`, the EC90 in [1] came to 590 nM.
Consider `CC(C)(C)[C@@H](CC(=O)O)Nc1nc(-c2c[nH]c3ncc(Cl)cc23)ncc1F`, for which, in series [1], the EC90 was determined as 23 nM. For the same molecule, the Kd in [2] was < 3 nM.
For `CC1([C@@H](CC(=O)O)Nc2nc(-c3c[nH]c4ncc(F)cc34)ncc2F)CCCC1`, the concentration for an effect of 90% (EC90) in series [1] turned out to be 20 nM. In addition, in series [2], the Kd was < 3 nM.
In the case of `CC(C)(C(CC(=O)O)Nc1nc(-c2c[nH]c3ncc(F)cc23)ncc1F)C(F)(F)F` (racemic), the EC90 in series [1] came out at 520 nM.
As for `CC(C)(C)[C@H](CC(=O)O)Nc1nc(-c2c[nH]c3ncc(F)cc23)ncc1F`, the EC90 in [1] was > 6650 nM. Besides, the Kd in [2] amounted to 150 nM.
As to `CCC(CC)C(CC(=O)O)Nc1nc(-c2c[nH]c3ncc(F)cc23)ncc1F` (racemic), in series [1], the EC90 was 340 nM.
With `CC1(C(CC(=O)O)Nc2nc(-c3c[nH]c4ncc(F)cc34)ncc2F)CCCCC1` (racemic), the EC90 in [1] came to 120 nM. The Kd in series [2] was < 3 nM.

Usually EC90 stands for the point of the concentration-response curve where the effect stands at 90%. The Kd is the concentration at which binding is half-saturated. Broadly, the clearance is the rate of elimination divided by the concentration. The term half-life denotes how long it takes for the measured level to halve. A higher half-life goes with slow loss. Broadly, the AUC is concentration integrated over time. Lower therefore signals less exposure. Broadly, the Cmax is the maximum level reached in the sampled fluid or tissue. What is called EC50 is the concentration needed to bring the measured effect to its halfway point. High values mean a need for much substance, low ones an effect from little substance.
